Measurements published in ChEMBL document CHEMBL2150901, “Synthesis and biological activity of tricyclic cycloalkylimidazo-, pyrimido- and diazepinopurinediones” (Eur J Med Chem, 2011).
Active and inactive are the calls of the source. The rule behind the calls is not given here.

How the values were obtained:
Mus musculus [1] = test: Anticonvulsant activity in F1 albino mouse assessed as protection against maximal electroshock-induced seizures at 300 mg/kg, ip after 0.5 hrs; assay type: functional, organism-based; parameters: dose 300 mg/kg
How it was run: (§1)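 Male albino F-1 mice (18–25 g), groups of 1–5 (rotorod 2–8). Compound given ip as a suspension in 0.5% methylcellulose at 30, 100 and 300 mg/kg. Seizures by maximal electroshock or subcutaneous pentylenetetrazole; neurotoxicity by rotorod. Read at 0.5 and 4 h, with some at 0.25, 1 and 2 h. Value is the minimum active dose, with protected (or toxic)/tested animals.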

Mus musculus [2] = test: Anticonvulsant activity in F1 albino mouse assessed as protection against maximal electroshock-induced seizures at 300 mg/kg, ip after 1 hr; assay type: functional, organism-based; parameters: dose 300 mg/kg; how it was run: as §1
Mus musculus [3] = test: Anticonvulsant activity in F1 albino mouse assessed as protection against subcutaneous pentylenetetrazole-induced seizures at 300 mg/kg, ip after 0.25 hrs; assay type: functional, organism-based; parameters: dose 300 mg/kg; how it was run: as §1
Mus musculus [4] = test: Anticonvulsant activity in F1 albino mouse assessed as protection against subcutaneous pentylenetetrazole-induced seizures at 300 mg/kg, ip after 4 hrs; assay type: functional, organism-based; parameters: dose 300 mg/kg; how it was run: as §1
Mus musculus [5] = test: Neurotoxicity in F1 albino mouse assessed as minimal motor impairment at 300 mg/kg, ip after 1 hr by rotorod test; assay type: toxicity, organism-based; parameters: dose 300 mg/kg, route intraperitoneal; conditions: in vivo; how it was run: as §1
Mus musculus [6] = test: Neurotoxicity in F1 albino mouse assessed as minimal motor impairment at 300 mg/kg, ip after 4 hrs by rotorod test; assay type: toxicity, organism-based; parameters: dose 300 mg/kg, route intraperitoneal; conditions: in vivo; how it was run: as §1
Rattus norvegicus [7] = test: Anticonvulsant activity in Sprague-Dawley albino rat assessed as protection against maximal electroshock-induced seizures at 30 mg/kg, po after 0.5 hrs; assay type: functional, organism-based; parameters: dose 30 mg/kg
How it was run: (§2)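 Male Sprague-Dawley albino rats (100–150 g), groups of 4. Oral suspension in 0.5% methylcellulose/water. Protection assessed by maximal electroshock or subcutaneous pentylenetetrazole; motor impairment by rotorod. Time points 0.25–4 h. Value is protected (or toxic)/tested animals.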

Rattus norvegicus [8] = test: Anticonvulsant activity in Sprague-Dawley albino rat assessed as protection against maximal electroshock-induced seizures at 30 mg/kg, po after 1 hr; assay type: functional, organism-based; parameters: dose 30 mg/kg; how it was run: as §2
Rattus norvegicus [9] = test: Anticonvulsant activity in Sprague-Dawley albino rat assessed as protection against maximal electroshock-induced seizures at 30 mg/kg, po after 2 hrs; assay type: functional, organism-based; parameters: dose 30 mg/kg; how it was run: as §2
Rattus norvegicus [10] = test: Anticonvulsant activity in Sprague-Dawley albino rat assessed as protection against maximal electroshock-induced seizures at 30 mg/kg, po after 4 hrs; assay type: functional, organism-based; parameters: dose 30 mg/kg; how it was run: as §2
Rattus norvegicus [11] = test: Anticonvulsant activity in Sprague-Dawley albino rat assessed as protection against subcutaneous pentylenetetrazole-induced seizures at 50 mg/kg, po after 0.5 hrs; assay type: functional, organism-based; parameters: dose 50 mg/kg; how it was run: as §2
Rattus norvegicus [12] = test: Anticonvulsant activity in Sprague-Dawley albino rat assessed as protection against subcutaneous pentylenetetrazole-induced seizures at 50 mg/kg, po after 1 hr; assay type: functional, organism-based; parameters: dose 50 mg/kg; how it was run: as §2
Rattus norvegicus [13] = test: Anticonvulsant activity in Sprague-Dawley albino rat assessed as protection against subcutaneous pentylenetetrazole-induced seizures at 50 mg/kg, po after 4 hrs; assay type: functional, organism-based; parameters: dose 50 mg/kg; how it was run: as §2
Rattus norvegicus [14] = test: Neurotoxicity in Sprague-Dawley albino rat assessed as minimal motor impairment at 30 mg/kg, po after 0.5 hrs by rotorod test; assay type: toxicity, organism-based; parameters: dose 30 mg/kg, route oral; conditions: in vivo; how it was run: as §2
Adenosine receptor A2a = Adenosine receptor A2a (Homo sapiens, UniProt P29274); test: Displacement of [3H]MSX-2 from human recombinant adenosine A2A receptor expressed in CHO cells; assay type: cell-based
Chain of Adenosine receptor A2a (P29274 whole entry): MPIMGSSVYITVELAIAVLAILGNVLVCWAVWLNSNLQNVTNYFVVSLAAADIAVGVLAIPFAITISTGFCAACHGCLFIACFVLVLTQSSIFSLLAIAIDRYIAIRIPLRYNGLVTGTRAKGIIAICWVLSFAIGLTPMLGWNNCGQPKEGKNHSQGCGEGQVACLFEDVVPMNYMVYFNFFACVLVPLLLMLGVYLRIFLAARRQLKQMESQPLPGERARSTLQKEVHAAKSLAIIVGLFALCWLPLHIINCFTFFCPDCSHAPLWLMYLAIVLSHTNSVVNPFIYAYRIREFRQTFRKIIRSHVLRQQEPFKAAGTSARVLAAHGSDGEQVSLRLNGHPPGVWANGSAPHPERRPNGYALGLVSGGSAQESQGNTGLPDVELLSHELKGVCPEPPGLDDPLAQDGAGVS

Adenosine receptor A1 = target: T1, Adenosine receptor A1 (Homo sapiens, UniProt P30542); test: Displacement of [3H]CCPA from human recombinant adenosine A1 receptor expressed in CHO cells; assay type: cell-based
T1 sequence (P30542 whole entry): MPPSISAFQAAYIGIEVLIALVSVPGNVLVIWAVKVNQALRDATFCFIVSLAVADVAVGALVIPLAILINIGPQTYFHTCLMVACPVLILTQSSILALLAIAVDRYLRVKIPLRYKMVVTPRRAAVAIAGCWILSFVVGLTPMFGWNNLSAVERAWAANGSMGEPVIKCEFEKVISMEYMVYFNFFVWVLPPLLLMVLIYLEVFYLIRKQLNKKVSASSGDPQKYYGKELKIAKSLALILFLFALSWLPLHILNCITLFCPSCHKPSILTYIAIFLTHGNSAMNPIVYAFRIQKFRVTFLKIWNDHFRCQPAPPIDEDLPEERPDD

SMILES: Cn1c(=O)c2c(nc3n2CCCN3CC2CC2)n(C)c1=O
- Activity (Mus musculus [1]): Active
- Activity (Mus musculus [2]): inactive
- Activity (Mus musculus [3]): inactive
- Activity (Mus musculus [4]): inactive
- Activity (Mus musculus [5]): Non-toxic
- Activity (Mus musculus [6]): Non-toxic
- Activity (Rattus norvegicus [7]): inactive
- Activity (Rattus norvegicus [8]): inactive
- Activity (Rattus norvegicus [9]): inactive
- Activity (Rattus norvegicus [10]): inactive
- Activity (Rattus norvegicus [11]): inactive
- Activity (Rattus norvegicus [12]): inactive
- Activity (Rattus norvegicus [13]): inactive
- Activity (Rattus norvegicus [14]): Non-toxic
- Ki (Adenosine receptor A2a): 0.417 µM
- Ki (Adenosine receptor A1): 7.13 µM
